Calb FLC: C. albicans growth modulation with fluconazole | AID 1979 | C. albicans CaCi-2 (fluconazole-resistant clinical isolate) + fluconazole, Alamar Blue growth, 48 h | actives 0.57% (n = 300,000) | growth inhibition, % (no concentration beside the values);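 active = growth inhibition above about 58% in most replicates, limit read from the data, passing the limit was not always enough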;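 also: all wells also contain fluconazole at 8 µg/ml as a sub-toxic cotreatment; 0% = median of DMSO wells and 100% = median of geldanamycin control wells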
ASAP1 GAP inh: inhibitors of human ASAP1 ArfGAP activity; Q9ULH1; ASAP1-stimulated ARF1 GTP hydrolysis, GDP FP detection; inhibition, % at 16.5 µM; actives 0.19% (n = 360,000); AID 624377; in the data active = inhibition above about 25%;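 also: 0% = vehicle with enzyme and substrate and 100% = no enzyme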
Target sequence (Q9ULH1 325-724 limits assumed): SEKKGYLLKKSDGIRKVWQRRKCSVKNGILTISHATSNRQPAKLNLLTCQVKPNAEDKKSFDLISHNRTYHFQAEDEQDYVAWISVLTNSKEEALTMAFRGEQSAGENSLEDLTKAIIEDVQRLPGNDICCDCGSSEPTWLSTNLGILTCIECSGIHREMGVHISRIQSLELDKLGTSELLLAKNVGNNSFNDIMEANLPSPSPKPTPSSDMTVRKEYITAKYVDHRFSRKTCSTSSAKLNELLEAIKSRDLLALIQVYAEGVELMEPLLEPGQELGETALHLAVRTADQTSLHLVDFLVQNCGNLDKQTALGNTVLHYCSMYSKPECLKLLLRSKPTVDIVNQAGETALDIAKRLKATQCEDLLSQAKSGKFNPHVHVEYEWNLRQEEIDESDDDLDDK
PHOSPHO1 inh: PHOSPHO1 (human) inhibition; recombinant PHOSPHO1, absorbance phosphatase assay; inhibition, % at 13.3 µM; actives 1.1% (n = 290,000); AID 1565; in the data active = inhibition above about 60%
Target sequence (Q8TCT1 whole entry, looked up): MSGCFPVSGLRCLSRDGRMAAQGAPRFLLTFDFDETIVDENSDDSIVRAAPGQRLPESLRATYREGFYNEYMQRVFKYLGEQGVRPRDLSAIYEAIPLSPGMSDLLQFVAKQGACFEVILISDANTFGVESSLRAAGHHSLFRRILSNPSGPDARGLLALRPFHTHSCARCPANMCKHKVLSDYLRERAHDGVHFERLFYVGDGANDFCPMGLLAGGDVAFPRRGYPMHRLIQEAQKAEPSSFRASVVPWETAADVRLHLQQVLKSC
IMP-1 inhibitor: inhibitors of Pseudomonas aeruginosa IMP-1 metallo-beta-lactamase; purified IMP-1, nitrocefin hydrolysis, epi-absorbance fluorescence; inhibition, % at 5.6 µM; actives 0.45% (n = 290,000); AID 1556;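 active = inhibition above the mean plus 3 SD of all compounds in the same screening run, cut at about 4.5% in these data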;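 also: 0% = IMP-1 with DMSO and 100% = DMSO wells lacking enzyme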
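System: purified IMP-1; amount: IMP-1 0.2 nM before substrate addition; compound: single dose, 5.6 µM; times: 25 °C, 15 min preincubation, 25 min reaction; signal: Epi-absorbance via hydrolysed-nitrocefin quenching of white-plate fluorescence, 480/530 nm, EDTA stop; benchmarks: DMSO with and without IMP-1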
VIM-2 inh: blocks Pseudomonas aeruginosa VIM-2 metallo-beta-lactamase. purified VIM-2, nitrocefin hydrolysis, epi-absorbance fluorescence. inhibition, % at 5.6 µM. AID 1527. actives 0.89% (n = 290,000);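 active = inhibition above the mean of all tested compounds plus 3 SD, cutoff set per screening run, cut at about 7.5% in these data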;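 also: red hydrolysis product quenches plate fluorescence so inhibitors raise well fluorescence; 0% = enzyme with DMSO and 100% = DMSO without enzyme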
ARFGAP1 inhibitor: inhibitors of rat ARFGAP1. actives 0.26% (n = 360,000). AID 651572. inhibition, % at 16.5 µM. Arfgap1-stimulated ARF1 GTP hydrolysis, GDP FP detection;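 active = inhibition above a per-plate limit, mean inhibition of low control wells plus 3 SD, cut at about 25% in these data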;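 also: 0% = DMSO wells with enzyme and 100% = wells lacking Arfgap1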
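System: truncated rat Arfgap1 GAP domain / Benchmarks: high control wells lacking Arfgap1, low control full reaction with DMSO / Times: compound-enzyme preincubation 20 min, reaction 120 min, detection 60 min, 25 °C / Repeats: one replicate per compound / Also added: human ARF1(Δ1-17)-GTP substrate / Measured by: Tracer-displacement fluorescence polarization with EDTA stop, 620/688 nm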
* = called active by the depositor; ? = inconclusive; . = no result given. Rows were chosen to be rich in hits. Some 2.6% of all compounds tested hit in one or more screens of this group.

SMILES	Calb FLC	ASAP1 GAP inh	PHOSPHO1 inh	IMP-1 inhibitor	VIM-2 inh	ARFGAP1 inhibitor
Cc1cc(O)ccc1NC(=S)NC(=O)c1cncc(Br)c1	86.5*	-5.2	8.5	-2.2	-1.6	9.6
Cc1cccc(NS(=O)(=O)c2ccc(C(=O)NCC3CCCO3)cc2)c1C (configuration not stated)	-0.2	0.6	60.6*	-3.3	-3.5	12.8
C=CCn1c(COc2ccc(F)cc2)nnc1SCC(=O)NC(=O)NCc1ccco1	6.0	-9.7	93.4*	-3.3	-2.9	5.7
COc1cccc(OCCNc2cc(N3CCCCC3)ccc2[N+](=O)[O-])c1	3.2	8.1	-0.7	46.9*	0.8	-2.8
CC(C)CNc1cccc2c1S(=O)(=O)N[C@@H](Cc1ccccc1)CO2	.	5.3	.	.	.	15.8
C[C@H](O)[C@@H]1C(=O)N2CCc3c([nH]c4c(-c5ccc6c(c5)OCO6)cccc34)[C@@H]2C[C@@H]1N(C)C(=O)NC1CCCCC1	.	0.8	.	.	.	-1.4
Nc1[nH]c(C(=O)c2ccccc2)c(-c2cccc3ccccc23)c1C(=O)NCc1ccc(Cl)cc1Cl	.	9.4	.	.	.	-5.8
CCOC(=O)CCC(NC(=O)c1ccccc1C(=O)NC(CCC(=O)OCC)C(=O)OCC)C(=O)OCC (configuration not stated)	0.9	11.0	64.7*	-1.2	-0.8	16.7
O=C1NC[C@@H](CCCCN2C[C@H](Cc3ccccc3)N(CC3CCCCC3)C(=O)C2=O)N(CCc2ccccc2)C1=O	.	-2.2	.	.	.	4.6
Cc1ccc(N2C(=O)c3cccc4cccc(c34)C2=O)cc1	-4.7	-5.8	28.8	-0.7	-5.5	-4.1
O=C(c1ccc(Cl)c(Cl)c1)N1CCC(=O)N([C@H](COCc2ccc(Cl)cc2)Cc2ccccc2)CC1	.	6.2	.	.	.	5.4
O=C(COC(=O)/C=C/c1ccco1)NCc1ccco1	2.8	4.6	40.1	-0.8	-4.5	-3.2
N#CC1CC(c2ccccc2)=NN1c1ccccc1[N+](=O)[O-] (configuration not stated)	84.9*	14.7	-19.6	-0.6	2.0	-2.2
Cc1cccnc1Nc1ncnc(N)c1[N+](=O)[O-]	4.6	7.9	60.9*	-0.3	-0.5	10.0
O=C(C[C@@H]1C[C@@H]2c3cc(NC(=O)c4ccc5c(c4)OCO5)ccc3O[C@@H]2[C@@H](CO)O1)NCc1cccnc1	.	-1.6	.	.	.	7.7
Cc1ccc(C(=O)NNC(=S)NC(=O)COc2ccccc2)cc1	-8.5	-6.5	96.9*	-3.0	-4.3	15.6
CN(Cc1cccc(C(F)(F)F)c1)C(=O)[C@H]1O[C@@H](n2ccc(N)nc2=O)[C@H](O)[C@@H]1O	.	-6.7	.	.	.	0.6
CCCCc1cc(=O)oc2cc(OC(C)C(=O)NCCN3CCOCC3)ccc12 (configuration not stated)	.	-1.8	.	.	.	1.3
C=CC(C)(C)c1c(O)c(CC=C(C)C)c(O)c2c(=O)c3ccc(O)c(O)c3oc12	83.6*	.	.	.	.	.
Cc1ccc(N2C(=O)[C@@H]3[C@H](C2=O)C2c4ccccc4C=CN2[C@@H]3C(=O)c2ccco2)cc1 (some centres not stated)	.	26.0*	73.8*	3.2	3.4	3.1
CN(C)c1ccc(/C=C/C(=O)c2cccc(Br)c2)cc1	-23.4	-8.2	37.9	8.3*	5.9	5.2
COc1ccc(OCc2nnc(SCC(=O)O)n2N)cc1	29.5	-9.3	60.3*	-1.9	-1.5	3.8
O=C(NCc1ccccc1)[C@@H]1CCCN1C(=O)[C@H]1CCCN1C(=O)c1ccc(Cl)cc1	.	-9.5	.	.	.	-2.6
COCc1n[nH]c(=S)n1-c1cccc2ccccc12	.	-11.3	73.8*	-3.4	8.0*	-2.8
Cc1ccccc1C(=O)NNC(=S)NC(=O)COc1ccccc1	-28.3	7.8	97.4*	-1.6	-4.8	0.2
SMILES	Calb FLC	ASAP1 GAP inh	PHOSPHO1 inh	IMP-1 inhibitor	VIM-2 inh	ARFGAP1 inhibitor
COc1ccc(-c2[nH]ncc2CN2CCCCCCC2)c(OC)c1	6.4	12.4	49.8	0.3	-0.2	-0.6
CCC(C)NC(=O)c1ccc2c(Cl)c3c(nc2c1)CCC3 (configuration not stated)	-0.4	7.0	19.5	-1.1	1.9	9.3
COc1ccc(C(=O)C(=O)N2CCN(C(=O)c3cc(C(F)(F)F)cc(C(F)(F)F)c3)CC2)cc1OC	.	-9.8	.	.	.	-8.6
O=C(COc1ccc2c3c(c(=O)oc2c1)CCCC3)NCCN1CCOCC1	-4.0	.	52.6	-2.3	12.1*	.
CCN1/C(=C/c2ccc3ccccc3[n+]2CC)C=Cc2ccccc21	105.1*	0.8	9.4	-7.2	-6.0	0.6
CC1(C)Cc2c(sc(NC(=O)COc3cccc4ccccc34)c2C#N)C(C)(C)N1	-6.5	0.2	27.3	19.4*	2.8	7.1
CC(=O)Nc1cccc(-c2ccnc3c2CC(C)(C(=O)NCc2ccncc2)O3)c1 (configuration not stated)	.	6.0	.	.	.	-1.3
FC(F)(F)c1cccc(NC(=S)NNC(=S)NCc2ccccc2)c1	4.2	9.5	103.5*	-1.2	-1.0	5.7
O=C(OCC(=O)N1CCc2ccccc2C1)c1cccs1	20.2	-9.3	65.3*	-0.3	-1.0	2.1
C=CCn1c(COc2ccc(Cl)cc2)nnc1SCC(=O)NCC(=O)OCC	14.5	-12.9	99.8*	-0.1	-0.3	-13.5
N#Cc1c2c(c(NCc3cccnc3)n3c1nc1ccccc13)CCC2	0.2	-2.0	3.4	-5.0	11.8*	11.4
O=C(C[C@H]1CC[C@@H]2[C@H](COC[C@@H](O)CN2Cc2cccc(F)c2)O1)NCC1CCCCC1	.	7.6	.	.	.	16.9
Cc1ccc(S(=O)(=O)c2nc(-c3cccs3)oc2SCC(N)=O)cc1	-10.8	-15.3	60.3*	-0.4	-0.8	-7.2
COc1ccc(C(=O)c2ccc(OC)c(OC)c2)cc1OC	?	-16.4	52.4	-2.7	-2.6	5.8
CC1ON=C(c2ccccn2)N(Cc2ccc(S(C)(=O)=O)cc2)C1=O (configuration not stated)	.	9.0	.	.	.	7.8
COc1ccccc1NC(=S)NNC(=O)c1nn(C)c(C)c1Cl	5.1	3.9	78.9*	-5.4	-8.1	10.3
Cc1ccc2sc(NNC(=O)c3cc(-c4cccs4)nc4ccccc34)nc2c1C	-6.9	-6.0	-1.2	0.0	-4.2	3.3
CC(=O)NNC(=O)c1sc(=S)n2c1[nH]c(=O)c1sccc12	-1.5	-1.8	-49.9	-1.2	23.1*	-0.5
CCCCc1cc(=O)oc2c(CN3CCCC3)c(O)ccc12	-0.3	-4.3	-26.2	0.8	-0.8	6.0
Cc1ccccc1Nc1ncccc1C(=O)N1CCOCC1	108.7*	13.2	27.0	0.4	0.2	-15.6
CCNc1ccc(Br)cc(C(=O)/C=C/c2ccc(Cl)cc2)c1=O	-1.1	.	-1.0	4.5*	1.0	.
CCCn1nnc(NC(=S)NC(=O)CC)n1	18.9	7.1	60.4*	-6.6	-3.9	18.1
NC1C=CC=C(C(=O)O)C1 (configuration not stated)	0.3	22.1	.	.	.	3.4
Cc1oc2c(c(C)nn2-c2ccccc2)c(=O)c1Cl	.	-11.5	.	.	.	-1.2
COc1ccc(C(=O)c2[nH]c(N)c(C(=O)NCCc3c[nH]c4ccccc34)c2-c2c(F)cccc2Cl)cc1	.	-5.5	.	.	.	6.7
